Entries after “also recorded” stand apart in the source; their conditions may differ.
Legend:
HIV-1 CA Asn139Ala = HIV-1 CA Asn139Ala (Human immunodeficiency virus type 1 group M subtype B, UniProt P12493, N271A); test: SPR binding site analysis, mutant CA; conditions: 50 μM compound, equilibrium response normalized to theoretical Rmax
Method in brief: (§1)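 Wild-type and Ala-mutant CA were amine-coupled to a GLH chip at 100 μg/mL in sodium acetate pH 4.5, after EDC (0.2 M)/sulfo-NHS (0.05 M) activation for 5 min at 25 °C, then capped with 1 M ethanolamine pH 8.0. Test compound was injected at 100 μL/min with a 2 min association. Rmax assumed 1:1 per surface. Responses from 12 replicate injections per surface were analysed.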

HIV-1_89BZ167 = test: PBMC-based HIV-1 replication assay; type: cell-based; conditions: HIV-1 replication in primary human PBMCs
Method in brief: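 Fresh human PBMCs from HIV-1/HBV-seronegative donors were stimulated with 4 μg/mL PHA for 48–72 h and kept in 20 U/mL rhIL-2. Cells from ≥2 donors were pooled at 5 × 10^4 cells/well and infected with 89BZ167 (subtype B, CXCR4-tropic) at MOI ≅0.1 with nine compound concentrations (triplicate wells) for 7 days. Supernatant RT activity gave infection as % of compound-free control, from which IC50 was derived.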

HIV-1 CA Ser41Ala = HIV-1 CA Ser41Ala (Human immunodeficiency virus type 1 group M subtype B, UniProt P12493, S173A); test: SPR binding site analysis, mutant CA; conditions: 50 μM compound, equilibrium response normalized to theoretical Rmax
Method in brief: as §1

HIV-1 CA Lys170Ala = HIV-1 CA Lys170Ala (Human immunodeficiency virus type 1 group M subtype B, UniProt P12493, K302A); test: SPR binding site analysis, mutant CA; conditions: 50 μM compound, equilibrium response normalized to theoretical Rmax
Method in brief: as §1

HIV-1 CA Arg173Ala = HIV-1 CA Arg173Ala (Human immunodeficiency virus type 1 group M subtype B, UniProt P12493, R305A); test: SPR binding site analysis, mutant CA; conditions: 50 μM compound, equilibrium response normalized to theoretical Rmax
Method in brief: as §1

[1] = test system: peripheral blood mononuclear cells (PBMCs); test: MTS cytotoxicity assay in PBMCs; type: cell-based, human; conditions: up to the highest test concentration of 100 μM
Method in brief: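 Cytotoxicity was read by MTS addition alongside the 7-day HIV-1 infection of pooled PHA/IL-2-stimulated human PBMCs (5 × 10^4 cells/well, nine compound concentrations, triplicate wells). The maximum concentration tested was 100 μM. CC50 is the half-maximal cytotoxic concentration. TI = CC50/IC50, with IC50 taken from the RT-based antiviral readout against 89BZ167.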

HIV-1NL4-3 CA protein = HIV-1NL4-3 CA protein (Human immunodeficiency virus type 1 group M subtype B, UniProt P12493); test: SPR direct binding to immobilized CA
Method in brief: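 CA was amine-coupled at 100 μg/mL in sodium acetate pH 4.5 onto an EDC/sulfo-NHS-activated GLH chip, with a nonspecific-antibody reference surface. A 10 mM DMSO stock of test compound was serially diluted 2-fold to 18.75–300 μM in PBS-T pH 7.4 with 5% DMSO. One-shot kinetics ran at 100 μL/min, 2 min association and 2 min dissociation. Buffer and reference responses were subtracted, and data were fitted to a 1:1 model.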

HIV-1 CA Ile37Ala = HIV-1 CA Ile37Ala (Human immunodeficiency virus type 1 group M subtype B, UniProt P12493, I169A); test: SPR binding site analysis, mutant CA; conditions: 50 μM compound, equilibrium response normalized to theoretical Rmax
Method in brief: as §1

HIV-1 CA Pro38Ala = HIV-1 CA Pro38Ala (Human immunodeficiency virus type 1 group M subtype B, UniProt P12493, P170A); test: SPR binding site analysis, mutant CA; conditions: 50 μM compound, equilibrium response normalized to theoretical Rmax
Method in brief: as §1

HIV-1 CA Gln179Ala = HIV-1 CA Gln179Ala (Human immunodeficiency virus type 1 group M subtype B, UniProt P12493, Q311A); test: SPR binding site analysis, mutant CA; conditions: 50 μM compound, equilibrium response normalized to theoretical Rmax
Method in brief: as §1

## O=[N+]([O-])c1cccc(-c2nc3c4cc(I)ccc4c4ccccc4c3[nH]2)c1 [Compound 34, 5-iodo-2-(3-nitrophenyl)-1H-phenanthro[9,10-d]imidazole]
HIV-1 CA Asn139Ala
  effect of mutation on compound binding versus wild-type CA: no effect
HIV-1_89BZ167
  improvement in antiviral potency over I-XW-053 (compound 1): 11 fold
HIV-1 CA Ser41Ala
  effect of mutation on compound binding versus wild-type CA: loss of favorable interactions
HIV-1 CA Lys170Ala
  effect of mutation on compound binding versus wild-type CA: loss of favorable interactions; also recorded: major effect
HIV-1 CA Arg173Ala
  effect of mutation on compound binding versus wild-type CA: increase the interaction
[1]
  toxicity / viability of PBMCs: no toxicity; also recorded: not toxic
HIV-1NL4-3 CA protein
  Kd: 11.8 ± 4.7 µM
HIV-1 CA Ile37Ala
  effect of mutation on compound binding versus wild-type CA: no effect
HIV-1 CA Pro38Ala
  effect of mutation on compound binding versus wild-type CA: increase the interaction
HIV-1 CA Gln179Ala
  effect of mutation on compound binding versus wild-type CA: loss of favorable interactions

Source: paper PMC4245176 (Journal of Chemical Information and Modeling, 2014)
